Data from ChEMBL document CHEMBL1134963, “Synthesis and muscarinic M(2) subtype antagonistic activity of enantiomeric pairs of 3-demethylhimbacine (3-norhimbacine) and its C(4)-epimer” (Bioorg Med Chem Lett, 2002).
pKi: −log10 of the molar value.

Key:
[1] = target: T1, Muscarinic acetylcholine receptor M1 (Rattus norvegicus, UniProt P08482); test: The compound was tested in vitro for binding activity against M1 muscarinic receptor in homogenates of the cerebral cortex of rat using [3H]pirenzepine as radioligand; type: tissue-based
T1 sequence (P08482 whole entry): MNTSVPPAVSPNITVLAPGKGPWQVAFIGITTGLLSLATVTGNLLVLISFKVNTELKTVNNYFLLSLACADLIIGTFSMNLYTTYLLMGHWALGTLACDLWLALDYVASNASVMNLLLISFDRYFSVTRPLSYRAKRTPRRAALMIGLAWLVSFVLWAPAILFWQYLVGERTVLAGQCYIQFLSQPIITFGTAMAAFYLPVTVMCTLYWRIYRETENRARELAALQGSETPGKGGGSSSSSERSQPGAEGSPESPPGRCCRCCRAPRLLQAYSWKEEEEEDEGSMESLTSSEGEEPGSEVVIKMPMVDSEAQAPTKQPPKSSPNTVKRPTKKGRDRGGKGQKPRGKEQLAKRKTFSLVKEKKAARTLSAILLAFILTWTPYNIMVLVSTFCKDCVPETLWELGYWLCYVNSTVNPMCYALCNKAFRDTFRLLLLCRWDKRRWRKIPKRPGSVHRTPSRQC
In short: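 Rat cerebral cortex homogenate with [3H]-pirenzepine in 50 mM Tris buffer pH 7.4, 25 °C for 90 min. Bound ligand is separated by rapid GF-B filtration and counted by liquid scintillation. Non-specific binding is defined with 2 μM atropine. Compounds in DMSO, below 0.1% final. Ki = IC50/(1 + L/Kd) by Cheng–Prusoff.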

[2] = target: T2, Muscarinic acetylcholine receptor M2 (Rattus norvegicus, UniProt P10980); test: The compound was tested in vitro for binding activity against M2 muscarinic receptor in homogenates of the brainstem of rat using [3H]quinuclidinyl benzilate (QNB) as radioligand; type: tissue-based, Brain
T2 sequence (P10980 whole entry): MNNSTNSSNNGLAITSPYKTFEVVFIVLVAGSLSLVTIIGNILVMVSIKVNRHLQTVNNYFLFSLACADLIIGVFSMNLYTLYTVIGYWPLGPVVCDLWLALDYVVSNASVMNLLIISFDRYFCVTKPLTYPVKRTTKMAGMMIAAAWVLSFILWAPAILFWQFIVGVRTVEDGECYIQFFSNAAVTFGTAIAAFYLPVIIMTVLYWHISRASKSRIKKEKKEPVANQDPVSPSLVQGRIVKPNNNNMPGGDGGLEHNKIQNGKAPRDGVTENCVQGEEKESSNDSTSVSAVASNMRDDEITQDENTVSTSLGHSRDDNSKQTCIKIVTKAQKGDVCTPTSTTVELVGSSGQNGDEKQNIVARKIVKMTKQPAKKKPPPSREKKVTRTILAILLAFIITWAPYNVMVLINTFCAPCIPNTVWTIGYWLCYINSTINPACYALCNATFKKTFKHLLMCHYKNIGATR
In short: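 Competition binding on rat brainstem homogenate with [3H]-QNB in 50 mM Tris buffer (pH 7.4) for 90 min at 25 °C. Separation is by rapid GF-B filtration with scintillation counting. 2 μM atropine defines non-specific binding. DMSO stays under 0.1%. Ki is taken from IC50 via Cheng–Prusoff using radioligand concentration and Kd.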

| Compound | pKi [1] | pKi [2] | -Log Ki [2] |
| --- | --- | --- | --- |
| C[C@H]1CCC[C@H](/C=C/[C@H]2[C@H]3COC(=O)[C@H]3C[C@H]3CCCC[C@@H]32)N1C (stereo in doubt) | 6.00 | 6.10 | – |
| C[C@H]1CCC[C@H](/C=C/[C@H]2[C@H]3COC(=O)[C@H]3C[C@H]3CCCC[C@@H]32)N1C (stereo in doubt; 2) | 7.40 | 8.10 | – |
| C[C@H]1CCC[C@H](/C=C/[C@@H]2[C@H]3COC(=O)[C@H]3C[C@H]3CCCC[C@@H]32)N1C (stereo in doubt; 3) | 6.20 | 6.40 | – |
| C[C@H]1CCC[C@H](/C=C/[C@@H]2[C@H]3COC(=O)[C@H]3C[C@H]3CCCC[C@@H]32)N1C (stereo in doubt) | 6.30 | – | 6.4 |
| C[C@@H]1OC(=O)[C@H]2C[C@H]3CCCC[C@@H]3[C@@H](/C=C/[C@H]3CCC[C@H](C)N3C)[C@@H]12 [HIMBACINE] | 7.10 | 7.90 | – |
